In ChEMBL document CHEMBL3525963, “Tissue distribution and elimination of [14C]apixaban in rats” (Drug Metab Dispos, 2011):

Columns and labels:
Format in all cases: ADME, organism-based
Conditions in all cases: in vivo
[1] = test system: Rattus norvegicus; assay: Biodistribution in pregnant Sprague-Dawley rat bone marrow at 5 mg/kg, po administered as single dose measured after 8 hrs; parameters: dose 5 mg/kg, dosed compound name [14C]-apixaban, route oral
[2] = test system: Rattus norvegicus; assay: Biodistribution in male Sprague-Dawley rat salivary gland at 5 mg/kg, po administered as single dose measured after 4 hrs; parameters: dose 5 mg/kg, dosed compound name [14C]-apixaban, route oral
[3] = test system: Plasma; assay: AUC (0 to infinity) in lactating Sprague-Dawley rat plasma at 5 mg/kg, po administered as single dose; parameters: time infinity, dose 5 mg/kg, dosed compound name [14C]-apixaban, route oral
Method in brief: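 Fasted lactating SD rats received 5 mg/kg [14C]apixaban orally (formulation 5.0 mg/mL, 20 μCi/mL). Oxytocin was injected subcutaneously 15 min before collection, and 1 mL milk was taken under anesthesia by milking machine. Sampling was predose and at 0.5–24 h, 3 rats per time point. Plasma was obtained at 1300g for 10 min. Duplicate 50–100 µL aliquots were counted by LSC for 10 min. AUC was calculated in WinNonlin.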

[4] = test system: Rattus norvegicus; assay: Biodistribution in male Sprague-Dawley rat pituitary gland at 5 mg/kg, po administered as single dose measured after 8 hrs; parameters: dose 5 mg/kg, dosed compound name [14C]-apixaban, route oral
[5] = test system: Heart; assay: Biodistribution in male Sprague-Dawley rat heart at 5 mg/kg, po administered as single dose measured after 1 hr; parameters: dose 5 mg/kg, dosed compound name [14C]-apixaban, route oral
Method in brief: (§1)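 [¹⁴C]Apixaban given by oral gavage at 5 mg/kg (100 μCi/kg) in 0.5% Tween 80 in Labrafil (1.0 mg/mL dosing solution) to rats fasted overnight through 4 h post-dose. One rat per time point; carcass frozen in hexane/dry ice. Quantitative whole-body autoradiography used 40 µm sagittal sections and a phosphor imaging plate calibrated with [¹⁴C]glucose standards (0.001–6.5 μCi/g). Read-out in µg eq apixaban/g; LLOQ 0.037 μg eq/g.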

[6] = test system: Pancreas; assay: Biodistribution in male Sprague-Dawley rat pancreas at 5 mg/kg, po administered as single dose measured after 0.5 hrs; parameters: dose 5 mg/kg, dosed compound name [14C]-apixaban, route oral
Method in brief: (§2)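 [14C]apixaban (1.0 mg/mL, 20 μCi/mL) in 0.5% Tween 80 in Labrafil, given by oral gavage at 100 μCi/kg to male rats (225-252 g) fasted overnight through 4 h post-dose. One rat per time point. Carcasses frozen in hexane/dry ice and cut into 40 µm sagittal sections. QWBA read on phosphor plates against [14C]glucose standards, reported as µg eq/g. LLOQ 0.037 µg eq/g.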

[7] = test system: Heart; assay: Biodistribution in pregnant Sprague-Dawley rat heart at 5 mg/kg, po administered as single dose measured after 24 hrs; parameters: dose 5 mg/kg, dosed compound name [14C]-apixaban, route oral
Method in brief: (§3)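 Fasted pregnant SD rats (n=6, 270-319 g) each received one oral gavage dose of [14C]apixaban, 5 mg/kg (100 μCi/kg), in 0.5% Tween 80/Labrafil. One rat was killed at each of 0.5, 1, 4, 8, 24 and 48 h. Carcasses were frozen in hexane/dry ice, cut into 40 µm sagittal sections, exposed to phosphor plates and quantified against [14C]glucose standards as µg eq/g. LLOQ was 0.037 µg eq/g.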

[8] = test system: Rattus norvegicus; assay: Biodistribution in pregnant Sprague-Dawley rat pituitary gland at 5 mg/kg, po administered as single dose measured after 8 hrs; parameters: dose 5 mg/kg, dosed compound name [14C]-apixaban, route oral
[9] = test system: Rattus norvegicus; assay: Biodistribution in pregnant Sprague-Dawley rat kidney cortex at 5 mg/kg, po administered as single dose measured after 0.5 hrs; parameters: dose 5 mg/kg, dosed compound name [14C]-apixaban, route oral
[10] = test system: Heart; assay: Biodistribution in female Sprague-Dawley rat heart at 5 mg/kg, po administered as single dose measured after 8 hrs; parameters: dose 5 mg/kg, dosed compound name [14C]-apixaban, route oral
Method in brief: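 Quantitative whole-body autoradiography was run after a single 5 mg/kg (100 μCi/kg) oral gavage to fasted female or pregnant SD rats, one rat per time point. Carcasses were frozen in hexane/dry ice, and 40 µm sagittal sections were dried at −20°C for at least 48 h. Sections were exposed to a phosphor plate alongside [14C]glucose standards (0.001–6.5 µCi/g). Results are µg eq/g, with LLOQ 0.037 µg eq/g.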

[11] = test system: Pancreas; assay: Biodistribution in pregnant Sprague-Dawley rat pancreas at 5 mg/kg, po administered as single dose measured after 8 hrs; parameters: dose 5 mg/kg, dosed compound name [14C]-apixaban, route oral
Method in brief: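 Pregnant SD rats (270-319 g) were fasted overnight and given one oral gavage of 5 mg/kg (100 μCi/kg) in 0.5% Tween 80 in Labrafil. One rat was euthanized per time point (0.5, 1, 4, 8, 24, 48 h) and the carcass frozen. 40 µm sagittal sections were phosphor-imaged against [14C]glucose standards and results reported as µg eq/g; LLOQ 0.037 µg eq/g.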

[12] = test system: Pancreas; assay: Biodistribution in male Sprague-Dawley rat pancreas at 5 mg/kg, po administered as single dose measured after 8 hrs; parameters: dose 5 mg/kg, dosed compound name [14C]-apixaban, route oral; method in brief: as §2
[13] = test system: Blood; assay: Biodistribution in pregnant Sprague-Dawley rat blood at 5 mg/kg, po administered as single dose measured after 24 hrs; parameters: dose 5 mg/kg, dosed compound name [14C]-apixaban, route oral; method in brief: as §3
[14] = test system: Harderian gland; assay: Biodistribution in pregnant Sprague-Dawley rat harderian gland at 5 mg/kg, po administered as single dose measured after 0.5 hrs; parameters: dose 5 mg/kg, dosed compound name [14C]-apixaban, route oral
[15] = test system: Muscle tissue; assay: Biodistribution in female Sprague-Dawley rat muscle at 5 mg/kg, po administered as single dose measured after 4 hrs; parameters: dose 5 mg/kg, dosed compound name [14C]-apixaban, route oral; method in brief: as §1
[16] = test system: Thymus; assay: Biodistribution in male Sprague-Dawley rat thymus at 5 mg/kg, po administered as single dose measured after 8 hrs; parameters: dose 5 mg/kg, dosed compound name [14C]-apixaban, route oral
[17] = test system: Blood; assay: Cmax in male Sprague-Dawley rat blood at 5 mg/kg, po administered as single dose; parameters: dose 5 mg/kg, dosed compound name [14C]-apixaban, route oral
Method in brief: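 Fasted male, female or pregnant SD rats received a single oral gavage of 5 mg/kg (100 μCi/kg) in 0.5% Tween 80/Labrafil. One rat was killed per time point, up to 168 h (48 h for pregnant). Blood was collected into K3EDTA. Blood radioactivity came from autoradiogram or LSC data, and Cmax was taken from the concentration-time profile.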

[18] = test system: Spleen; assay: Biodistribution in male Sprague-Dawley rat spleen at 5 mg/kg, po administered as single dose measured after 0.5 hrs; parameters: dose 5 mg/kg, dosed compound name [14C]-apixaban, route oral; method in brief: as §2
[19] = test system: Blood; assay: Biodistribution in male Sprague-Dawley rat blood at 5 mg/kg, po administered as single dose measured after 4 hrs; parameters: dose 5 mg/kg, dosed compound name [14C]-apixaban, route oral; method in brief: as §1
[20] = test system: Thymus; assay: Biodistribution in male Sprague-Dawley rat thymus at 5 mg/kg, po administered as single dose measured after 72 hrs; parameters: dose 5 mg/kg, dosed compound name [14C]-apixaban, route oral
Method in brief: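 Fasted male SD rats (225-252 g) each received one oral gavage dose of [14C]apixaban, 5 mg/kg (100 μCi/kg), in 0.5% Tween 80/Labrafil vehicle. One rat was killed per time point, from 0.5 to 168 h. Frozen carcasses were cut into 40 µm sagittal whole-body sections and read by QWBA phosphor imaging against [14C]glucose calibrants. Results are in µg apixaban eq/g; BLQ <0.037 µg eq/g.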

[21] = test system: Pancreas; assay: Biodistribution in female Sprague-Dawley rat pancreas at 5 mg/kg, po administered as single dose measured after 0.5 hrs; parameters: dose 5 mg/kg, dosed compound name [14C]-apixaban, route oral; method in brief: as §1
[22] = test system: Lung; assay: Biodistribution in male Sprague-Dawley rat lung at 5 mg/kg, po administered as single dose measured after 1 hr; parameters: dose 5 mg/kg, dosed compound name [14C]-apixaban, route oral; method in brief: as §2
[23] = test system: Rattus norvegicus; assay: Biodistribution in fetal brain of pregnant Sprague-Dawley rat at 5 mg/kg, po administered as single dose measured after 8 hrs; parameters: dose 5 mg/kg, dosed compound name [14C]-apixaban, route oral
Method in brief: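 Pregnant SD rats received a single oral gavage of [14C]apixaban at 5 mg/kg (100 μCi/kg; 1.0 mg/mL, 20 μCi/mL in 0.5% Tween 80/Labrafil) after fasting, one dam per time point. Frozen carcasses were cut into 40 µm sagittal sections and read by phosphor-imaging QWBA against [14C]glucose standards. Fetal tissue radioactivity is reported as µg eq/g, with LLOQ 0.037 µg eq/g.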

Radiolabel recovery [1]: 0.06 ugequiv/g | Radiolabel recovery [2]: 0.54 ugequiv/g | AUC [3]: 3470 ngequiv.hr/g | Radiolabel recovery [4]: 0.07 ugequiv/g | Radiolabel recovery [5]: 0.7 ugequiv/g | Radiolabel recovery [6]: 0.47 ugequiv/g | Radiolabel recovery [7]: Not detected assumed BLQ | Radiolabel recovery [8]: 0.19 ugequiv/g | Radiolabel recovery [9]: 2.11 ugequiv/g | Radiolabel recovery [10]: 0.11 ugequiv/g | Radiolabel recovery [11]: 0.09 ugequiv/g | Radiolabel recovery [12]: 0.12 ugequiv/g | Radiolabel recovery [13]: Not detected assumed BLQ | Radiolabel recovery [14]: 1 ugequiv/g | Radiolabel recovery [15]: 0.29 ugequiv/g | Radiolabel recovery [16]: 0.06 ugequiv/g | Cmax [17]: 1180 ngequiv/g | Radiolabel recovery [18]: 0.18 ugequiv/g | Radiolabel recovery [19]: 0.6 ugequiv/g | Radiolabel recovery [20]: Not detected assumed BLQ | Radiolabel recovery [21]: 0.43 ugequiv/g | Radiolabel recovery [22]: 0.7 ugequiv/g | Radiolabel recovery [23]: < 0.037 ugequiv/g
Compound: COc1ccc(-n2nc(C(N)=O)c3c2C(=O)N(c2ccc(N4CCCC[14C]4=O)cc2)CC3)cc1
